# Reference: the M2OR odorant receptor database
# Target: T1, OR2G2 (Homo sapiens) (UniProt Q8NGZ5)
# T1 sequence (whole entry): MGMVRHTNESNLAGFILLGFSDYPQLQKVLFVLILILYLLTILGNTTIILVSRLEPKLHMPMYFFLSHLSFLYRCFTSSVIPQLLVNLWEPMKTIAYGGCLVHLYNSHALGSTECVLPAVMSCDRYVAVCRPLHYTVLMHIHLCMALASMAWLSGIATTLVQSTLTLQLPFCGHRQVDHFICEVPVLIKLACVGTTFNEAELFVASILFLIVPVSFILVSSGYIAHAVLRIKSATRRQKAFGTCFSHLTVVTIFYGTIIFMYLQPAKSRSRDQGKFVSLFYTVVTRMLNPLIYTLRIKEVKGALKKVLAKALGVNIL
# Details: stereoisomer not certain
# Procedure, shortened: (§1)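 Each entry records the cell line, G-protein, co-transfected protein and tags used. Methods varied with the source, often transient luciferase assays in mammalian cell lines. A receptor–molecule pair is called responsive (active) if the original authors judged its signal statistically different from baseline and non-responsive (inactive) otherwise.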
row,Compound,odorant receptor agonist call
1,COc1ccc(C)cc1,inactive
2,Cc1ccc(C(C)C)cc1O,inactive
3,CCCCC1CCC(=O)O1 (configuration not stated),inactive
4,CC1CC(C)(c2ccccc2)CO1 (configuration not stated),inactive
5,CCc1ccc(CC(C)(C)C=O)cc1,inactive
6,Cc1occc(=O)c1OC(=O)C(C)C,active
7,CCCCCC1COCCC1OC(C)=O (configuration not stated),inactive
8,CCCCCCCCC(OC(C)=O)OC(C)=O,inactive
9,CC1=CCC2CC1C2(C)C (configuration not stated),inactive
10,CCOC(=O)CC1(C)OCCO1,inactive
11,CC(C)=CCCC(C)=CCO,inactive
12,C=CC(C)(O)CCC=C(C)CCC=C(C)C (configuration not stated),inactive
13,CC(C)(C)C1CCCCC1OCCCCO (configuration not stated),inactive
14,CC(C)CCCC(C)(C)O,inactive
15,CCC=C(C)C(O)CCCCC (configuration not stated),inactive
16,CCCC(C)C(=O)OCC (configuration not stated),inactive
17,CCC(=O)C=CC1C(C)=CCCC1(C)C (configuration not stated),inactive
18,C=CCOC(=O)COCCC(C)C,inactive
19,CC(C)=CCCC(C)CC=O (configuration not stated),inactive

# Target: T2, OR2H2 (Homo sapiens) (UniProt O95918)
# T2 sequence (whole entry): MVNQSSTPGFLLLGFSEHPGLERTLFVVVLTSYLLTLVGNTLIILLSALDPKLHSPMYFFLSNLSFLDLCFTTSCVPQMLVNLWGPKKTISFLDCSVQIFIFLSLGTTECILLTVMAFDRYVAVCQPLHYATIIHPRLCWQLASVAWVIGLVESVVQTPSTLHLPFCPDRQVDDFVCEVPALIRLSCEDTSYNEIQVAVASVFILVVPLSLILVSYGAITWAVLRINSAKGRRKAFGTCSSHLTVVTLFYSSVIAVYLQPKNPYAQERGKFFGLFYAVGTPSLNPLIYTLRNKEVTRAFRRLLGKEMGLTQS
# Details: stereoisomer not certain
# Procedure, shortened: as §1
row,Compound,odorant receptor agonist call
1,CCCCCC=O,inactive
2,CCCCCCCC(=O)[O-].[H+],inactive
3,CCCCCCCCCCCC=O,inactive
4,CCCCCCCCO,inactive
5,CCCC=CC=CC=O,active
6,CCCCCC=CC=O,active
7,CC(C=O)=CCC(C)CC(C)C (configuration not stated),inactive
8,CC(C)=CCCC(C)CC=O (configuration not stated),active
